In ChEMBL document CHEMBL4311941, “Development of Multifunctional Histone Deacetylase 6 Degraders with Potent Antimyeloma Activity” (J Med Chem, 2019):
The source made the active and inactive calls. The rule behind the calls is not given here.

Columns and labels:
[1] = tested on: MM1.S; assay: Effect on HDAC1 mRNA expression in human MM1S cells at 100 nM measured after 6 hrs by SYBR green dye-based qRT-PCR analysis; assay type: functional, cell-based
In short: (§1)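 After treatment, MM1S cells washed twice with cold PBS. Total RNA extracted and normalized, then reverse-transcribed. 10 ng cDNA amplified with SYBR Green: 50 °C 2 min, 95 °C 2 min, then 40 cycles of 95 °C 1 s / 60 °C 30 s, followed by a melt curve. Expression calculated by the 2−ΔΔCt method.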

[2] = target: Protein cereblon/Zinc finger protein Aiolos (Homo sapiens) (UniProt Q96SW2+Q9UKT9); assay: Protac activity at CRBN/IKZF3 in human MM1S cells assessed as IKZF3 degradation at 100 nM measured after 6 hrs in presence of HDAC6 inhibitor Next-A by Western blot analysis; assay type: cell-based
Sequence of Protein cereblon/Zinc finger protein Aiolos (Homo sapiens) (Q96SW2 whole entry, looked up): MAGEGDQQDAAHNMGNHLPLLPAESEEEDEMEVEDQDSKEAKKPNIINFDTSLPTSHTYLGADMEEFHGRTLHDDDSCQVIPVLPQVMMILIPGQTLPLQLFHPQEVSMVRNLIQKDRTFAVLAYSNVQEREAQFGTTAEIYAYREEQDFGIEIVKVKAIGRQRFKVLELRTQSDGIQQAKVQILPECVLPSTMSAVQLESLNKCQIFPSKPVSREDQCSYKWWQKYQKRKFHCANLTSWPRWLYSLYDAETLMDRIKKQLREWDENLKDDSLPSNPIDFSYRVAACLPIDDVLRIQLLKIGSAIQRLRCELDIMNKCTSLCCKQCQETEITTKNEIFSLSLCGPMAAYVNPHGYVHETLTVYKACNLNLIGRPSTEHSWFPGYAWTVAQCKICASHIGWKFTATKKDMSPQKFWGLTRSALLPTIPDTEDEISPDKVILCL
Sequence of Protein cereblon/Zinc finger protein Aiolos (Homo sapiens) (Q9UKT9 whole entry, looked up): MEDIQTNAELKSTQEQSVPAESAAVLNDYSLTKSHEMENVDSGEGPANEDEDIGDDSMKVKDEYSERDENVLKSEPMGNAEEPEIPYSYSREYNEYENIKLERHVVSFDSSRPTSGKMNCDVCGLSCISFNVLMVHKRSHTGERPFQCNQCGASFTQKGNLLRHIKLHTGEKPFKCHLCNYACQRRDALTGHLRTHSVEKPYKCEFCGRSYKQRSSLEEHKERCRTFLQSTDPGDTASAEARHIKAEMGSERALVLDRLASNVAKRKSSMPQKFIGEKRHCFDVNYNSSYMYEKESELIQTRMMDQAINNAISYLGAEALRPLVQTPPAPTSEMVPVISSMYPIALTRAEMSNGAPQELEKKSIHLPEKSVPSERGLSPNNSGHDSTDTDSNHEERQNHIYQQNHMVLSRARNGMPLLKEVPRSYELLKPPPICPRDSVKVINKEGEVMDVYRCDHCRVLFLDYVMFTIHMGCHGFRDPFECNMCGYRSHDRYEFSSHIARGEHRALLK
In short: (§2)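 MM1S cells seeded at 1 × 10^6 per well overnight. Pretreated 1 h with pomalidomide, Next-A, MLN 4924 or DMSO, then given 100 nM degrader or DMSO for 6 h. Lysed in RIPA with protease inhibitors, 10−40 μg protein run on SDS-PAGE and transferred to PVDF. Blots probed for IKZF1/IKZF3, detected by ECL and quantified by densitometry.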

[3] = target: T1, Protein cereblon/Protein deacetylase HDAC6 (Homo sapiens, UniProt Q9UBN7+Q96SW2); assay: Protac activity at CRBN/HDAC6 in human MM1S cells assessed as HDAC6 degradation at 100 nM measured after 6 hrs in presence of proteasome inhibitor bortezomib by Western blot analysis; assay type: cell-based
T1 sequence (Q96SW2 whole entry, looked up): as the sequence (Q96SW2 whole entry, looked up) above
T1 sequence (Q9UBN7 whole entry, looked up): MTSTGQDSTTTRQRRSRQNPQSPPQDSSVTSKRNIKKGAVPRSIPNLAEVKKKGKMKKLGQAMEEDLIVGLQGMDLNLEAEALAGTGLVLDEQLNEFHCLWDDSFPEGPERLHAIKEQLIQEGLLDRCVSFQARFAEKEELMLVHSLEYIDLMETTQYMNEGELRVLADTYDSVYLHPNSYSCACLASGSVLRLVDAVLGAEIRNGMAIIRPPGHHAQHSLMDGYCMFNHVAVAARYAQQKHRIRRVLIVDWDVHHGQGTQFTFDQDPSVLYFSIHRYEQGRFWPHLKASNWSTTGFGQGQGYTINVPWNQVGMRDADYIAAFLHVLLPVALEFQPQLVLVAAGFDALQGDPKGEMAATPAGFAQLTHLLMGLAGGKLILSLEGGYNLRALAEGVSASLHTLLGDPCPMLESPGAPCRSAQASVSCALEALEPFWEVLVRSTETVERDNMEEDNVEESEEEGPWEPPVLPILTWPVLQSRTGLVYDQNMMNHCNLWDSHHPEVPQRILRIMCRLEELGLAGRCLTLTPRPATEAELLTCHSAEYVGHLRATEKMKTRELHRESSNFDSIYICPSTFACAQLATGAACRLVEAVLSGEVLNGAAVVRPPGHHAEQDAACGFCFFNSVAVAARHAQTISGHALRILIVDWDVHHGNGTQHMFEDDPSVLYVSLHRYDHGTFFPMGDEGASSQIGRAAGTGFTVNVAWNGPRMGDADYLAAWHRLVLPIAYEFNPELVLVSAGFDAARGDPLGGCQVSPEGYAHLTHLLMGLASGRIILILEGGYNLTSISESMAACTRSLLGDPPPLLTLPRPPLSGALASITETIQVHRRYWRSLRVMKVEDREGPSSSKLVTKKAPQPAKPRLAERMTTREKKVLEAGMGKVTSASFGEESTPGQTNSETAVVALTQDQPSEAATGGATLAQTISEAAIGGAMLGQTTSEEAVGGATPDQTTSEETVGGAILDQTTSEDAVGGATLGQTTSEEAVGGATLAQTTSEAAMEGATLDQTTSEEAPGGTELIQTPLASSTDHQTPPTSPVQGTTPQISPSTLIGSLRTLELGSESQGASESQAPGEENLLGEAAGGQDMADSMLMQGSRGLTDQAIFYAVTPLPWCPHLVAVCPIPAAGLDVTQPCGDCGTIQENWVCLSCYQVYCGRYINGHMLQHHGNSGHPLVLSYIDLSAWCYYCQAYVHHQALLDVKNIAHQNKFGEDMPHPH

[4] = target: T2, Histone deacetylase 11 (Homo sapiens, UniProt Q96DB2); assay: Inhibition of human N-terminal tagged human HDAC11 expressed in HEK293T/17 using Boc-[TFA-Lys]-AMC as substrate preincubated for 10 mins followed by substrate addition and measured after 60 mins by fluorescence assay
T2 sequence (Q96DB2 whole entry): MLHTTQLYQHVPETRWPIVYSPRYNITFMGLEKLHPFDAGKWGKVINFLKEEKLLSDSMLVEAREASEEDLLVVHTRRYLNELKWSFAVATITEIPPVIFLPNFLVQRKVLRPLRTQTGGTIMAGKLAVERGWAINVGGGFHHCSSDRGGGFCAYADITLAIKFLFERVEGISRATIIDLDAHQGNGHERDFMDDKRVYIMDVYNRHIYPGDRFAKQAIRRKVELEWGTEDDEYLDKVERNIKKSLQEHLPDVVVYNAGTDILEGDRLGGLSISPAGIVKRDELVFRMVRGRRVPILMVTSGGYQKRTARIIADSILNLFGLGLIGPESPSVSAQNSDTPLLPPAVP

[5] = target: T1, Protein cereblon/Protein deacetylase HDAC6; assay: Protac activity at CRBN/HDAC6 in human MM1S cells assessed as HDAC6 degradation at 100 nM incubated for 6 hrs followed by compound washout and measured up to 48 hrs by Western blot analysis; assay type: cell-based
In short: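 MM1S cells treated 6 h with 100 nM, washed with PBS to remove compound, then HDAC6 followed by immunoblot for up to 48 h. Lysis in RIPA; SDS-PAGE and PVDF transfer; primary antibody 4 °C overnight, HRP secondary, ECL.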

[6] = target: Cereblon/Ikaros (Homo sapiens) (UniProt Q96SW2+Q13422); assay: Protac activity at CRBN/IKZF1 in human MM1S cells assessed as IKZF1 degradation at 100 nM measured after 6 hrs in presence of NAE inhibitor MLN 4924 by Western blot analysis; assay type: cell-based; in short: as §2
[7] = tested on: MM1.S; assay: Effect on HDAC6 mRNA expression in human MM1S cells at 100 nM measured after 6 hrs by SYBR green dye-based qRT-PCR analysis; assay type: functional, cell-based; in short: as §1
[8] = target: Histone deacetylase 4 (Homo sapiens, UniProt P56524); assay: Inhibition of human N-terminal tagged human HDAC4 expressed in HEK293T/17 using Boc-[TFA-Lys]-AMC as substrate preincubated for 10 mins followed by substrate addition and measured after 60 mins by fluorescence assay
Sequence of Histone deacetylase 4 (P56524 whole entry): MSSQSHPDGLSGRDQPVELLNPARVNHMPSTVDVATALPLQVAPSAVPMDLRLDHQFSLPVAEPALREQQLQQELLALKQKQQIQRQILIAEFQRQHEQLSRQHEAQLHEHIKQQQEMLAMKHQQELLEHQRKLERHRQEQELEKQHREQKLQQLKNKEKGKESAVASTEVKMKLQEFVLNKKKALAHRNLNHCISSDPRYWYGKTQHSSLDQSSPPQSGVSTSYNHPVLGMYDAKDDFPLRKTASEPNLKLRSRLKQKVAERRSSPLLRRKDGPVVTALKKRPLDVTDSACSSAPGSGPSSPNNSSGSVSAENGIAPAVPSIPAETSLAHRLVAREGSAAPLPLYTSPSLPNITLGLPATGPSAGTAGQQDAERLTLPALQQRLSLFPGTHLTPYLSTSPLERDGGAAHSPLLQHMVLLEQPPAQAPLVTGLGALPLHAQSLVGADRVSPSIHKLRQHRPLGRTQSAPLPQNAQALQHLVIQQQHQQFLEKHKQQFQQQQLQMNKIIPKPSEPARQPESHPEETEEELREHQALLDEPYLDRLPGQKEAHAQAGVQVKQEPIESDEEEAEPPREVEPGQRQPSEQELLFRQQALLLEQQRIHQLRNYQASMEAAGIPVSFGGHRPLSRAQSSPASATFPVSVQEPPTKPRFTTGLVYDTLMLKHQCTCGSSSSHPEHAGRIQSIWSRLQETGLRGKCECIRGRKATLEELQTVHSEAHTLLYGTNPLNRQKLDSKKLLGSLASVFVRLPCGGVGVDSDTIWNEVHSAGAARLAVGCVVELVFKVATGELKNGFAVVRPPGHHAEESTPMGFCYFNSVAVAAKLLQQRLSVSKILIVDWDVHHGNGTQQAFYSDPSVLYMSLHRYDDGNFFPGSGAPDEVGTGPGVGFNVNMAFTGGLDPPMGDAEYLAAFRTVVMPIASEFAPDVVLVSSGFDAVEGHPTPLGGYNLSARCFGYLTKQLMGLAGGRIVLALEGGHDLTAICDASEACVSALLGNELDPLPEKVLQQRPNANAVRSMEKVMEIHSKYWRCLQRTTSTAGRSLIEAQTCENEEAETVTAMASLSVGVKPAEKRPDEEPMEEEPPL

[9] = target: T1, Protein cereblon/Protein deacetylase HDAC6; assay: Protac activity at CRBN/HDAC6 in human MM1S cells assessed as HDAC6 degradation measured after 6 hrs by ELISA relative to control; assay type: cell-based
In short: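 In-cell ELISA: MM1S cells (5 × 10^4 per well) seeded overnight, treated 6 h (dosed as 5× medium; 0.1 nM–1 μM or 10/100 nM). Fixed in 8% formaldehyde/TBS, permeabilized with 0.1% Triton X, peroxidase quenched with 1% H2O2, blocked in 5% BSA. Anti-HDAC6 rabbit mAb (1:1000, 2 h) then HRP secondary; TMB read as OD450 − OD570. Background wells lacked primary antibody. Signal normalized to Janus Green and to DMSO wells, n = 3. DC50/Dmax from three-parameter fit.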

[10] = target: Protein cereblon/Histone deacetylase 4 (Homo sapiens) (UniProt P56524+Q96SW2); assay: Protac activity at CRBN/HDAC4 in human MM1S cells assessed as HDAC4 degradation measured after 6 hrs by Western blot analysis; assay type: cell-based
Sequence of Protein cereblon/Histone deacetylase 4 (Homo sapiens) (P56524 whole entry, looked up): as the sequence (P56524 whole entry) above
Sequence of Protein cereblon/Histone deacetylase 4 (Homo sapiens) (Q96SW2 whole entry, looked up): as the sequence (Q96SW2 whole entry, looked up) above

[11] = target: T1, Protein cereblon/Protein deacetylase HDAC6; assay: Protac activity at CRBN/HDAC6 in human MM1S cells assessed as HDAC6 degradation at 100 nM measured after 6 hrs in presence of NAE inhibitor MLN 4924 by Western blot analysis; assay type: cell-based

- Activity [2]: Active
- Activity [3]: inactive
- IC50 [4]: 0.3 to 30 µM
- Activity [5]: Active
- Activity [6]: inactive
- IC50 [8]: 0.3 to 30 µM
- %max [9]: 86.3%
- Activity [10]: inactive
- Activity [11]: inactive
Structure (SMILES): CCCCN(Cc1ccc(C(=O)NO)cc1)C(=O)Nc1ccc(OCCCCCn2cc(CNc3cccc4c3C(=O)N(C3CCC(=O)NC3=O)C4=O)nn2)cc1 (stereo unspecified)
- Activity [1]: Active
- Activity [7]: Active
